Thrombin inh: blocks human thrombin protease activity. P00734. alpha-thrombin, Boc-VPR-AMC fluorogenic substrate cleavage. inhibition, % at 5 µM. hit rate 0.26% among 220,000. AID 1046;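 active means inhibition at or above 40%; inactive means inhibition below 40%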;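 further: 0% = enzyme with no compound and 100% = wells without enzyme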
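System – human alpha-thrombin protein · Reagent – Boc-VPR-AMC substrate, 15 µM final · Compound – 5 µM single dose in 0.2% DMSO · Schedule – reaction at room temperature · Technique – AMC fluorescence at 355 nm excitation and 460 nm emission · Read-out basis – % inhibition relative to enzyme controls and enzyme-free blanks · Control set – no-compound enzyme wells and no-enzyme blanks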
hK5 inh: kallikrein 5 (human) inhibition; recombinant hK5, fluorogenic AMC substrate cleavage; inhibition, % at 5 µM; hit rate 0.59% among 210,000; AID 873;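 active means inhibition of 40% or more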;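 further: 0% = enzyme controls without compound and 100% = no-enzyme blanks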
FXIIa inh: blocks human coagulation factor XIIa protease activity; P00748; hit rate 0.3% among 220,000; inhibition, % at 5 µM; purified FXIIa, Boc-QGR-AMC fluorogenic substrate, 2 h; in the data active means inhibition above about 40%;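 further: 0% = enzyme with no compound and 100% = blank without enzyme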
Wee1 stabilizer: inhibitors of human Wee1 degradation; P30291; HeLa Luc-Wee1K328M stability, luciferase luminescence; 100% = proteasome inhibitor MG132 effect; reporter increase, % at 5 µM; hit rate 1.2% among 220,000;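 active means activation above the mean of all tested compounds plus 3 SD, set per screening run, cut at about 8.8% in these data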;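 further: cells exposed to compound for 20 h before luminescence read; 0% = DMSO alone and 100% = MG132 at 30 µM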
FXIa inh 1536: inhibitors of human coagulation factor XIa. P03951. purified FXIa, Boc-Glu-Ala-Arg-AMC fluorogenic substrate. inhibition, % at 5 µM. hit rate 0.14% among 220,000;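 active means inhibition of at least 40%; inactive means inhibition below 40%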;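 further: fluorescence of freed AMC excited at 355 nm; 0% = enzyme without compound and 100% = no enzyme blank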
Target sequence (P03951 19-387 limits assumed): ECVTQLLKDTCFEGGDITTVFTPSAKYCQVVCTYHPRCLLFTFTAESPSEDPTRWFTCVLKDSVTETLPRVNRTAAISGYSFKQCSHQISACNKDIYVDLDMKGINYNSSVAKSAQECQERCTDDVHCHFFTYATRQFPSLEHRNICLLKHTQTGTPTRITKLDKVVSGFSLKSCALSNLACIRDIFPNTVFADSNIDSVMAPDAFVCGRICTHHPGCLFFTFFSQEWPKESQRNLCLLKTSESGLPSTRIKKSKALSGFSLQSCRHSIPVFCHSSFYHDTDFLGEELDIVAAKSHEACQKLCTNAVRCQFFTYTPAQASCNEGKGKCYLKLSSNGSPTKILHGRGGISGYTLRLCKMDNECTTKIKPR
Target sequence (P03951 388-625 limits assumed): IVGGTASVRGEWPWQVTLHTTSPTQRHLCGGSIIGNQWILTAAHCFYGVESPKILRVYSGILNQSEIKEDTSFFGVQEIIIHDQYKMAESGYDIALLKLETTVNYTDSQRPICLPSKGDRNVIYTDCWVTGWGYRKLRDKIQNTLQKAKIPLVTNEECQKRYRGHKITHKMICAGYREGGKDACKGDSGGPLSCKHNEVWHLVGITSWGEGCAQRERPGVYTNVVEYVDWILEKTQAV
* hit, by the source's call; x = not tested or not shown; ! = not confirmed by another sample. An excerpt weighted towards active compounds, which were near 2.2% of everything screened.

SMILES	Thrombin inh	hK5 inh	FXIIa inh	Wee1 stabilizer	FXIa inh 1536
CCCS(=O)(=O)N1CCN(Cc2ccc([N+](=O)[O-])cc2)CC1	-12	-2	11	6	2
C/C(N)=C(/C#N)C(=O)COC(=O)c1ccc(C#N)cc1	-6	5	12	0	1
COc1cccc(-c2ccc(C#N)c(SCC(=O)NCCc3cccc(Cl)c3)n2)c1	-6	-4	-18	2	-12
CCOC(=O)CN1c2ccccc2NC(=O)CC1C (stereo not given)	-4	-24	6	14*	-2
Clc1ccc(-c2nc(-c3cnccn3)no2)cc1	6	5	16	1	6
CCc1ccc(OCCNC(=O)c2ccc(S(=O)(=O)N(C)C)cc2)cc1	3	4	8	9.9*	-17
Cc1ccc(C)n1-c1ccc(C(=O)NN)s1	-24	-6	1	-3	-11
NS(=O)(=O)c1ccc(NNC(=O)c2sccc2Cl)cc1	30	29	41*	1	22
CCOC(=O)C1CCN(c2ncnc3c2cnn3-c2ccc(OC)cc2)CC1	13	18	2	9.1*	10
CC(C)(C)c1ccc(Oc2ccc(NC(=O)CCCC(=O)O)cn2)cc1	37	34	47*	1	26
C=C(C)c1cccc(C(C)(C)NC(=O)NCc2ccc(OC)cc2)c1	-8	-5	2	4	4
CC1(C)N=c2ccc([N+](=O)[O-])c(N)c2=[N+]1[O-]	20	22	24	-1	40*
O=C1COc2ccc(C(=O)CSc3nnc(Cc4cccs4)n3-c3ccc(Cl)cc3)cc2N1	2	5	17	-2	2
C=CCc1c(N(CC)CC)nc(C)[nH]c1=O	0	3	4	9.3*	2
CCC(CC)C(=O)Nc1cccc(C(=O)c2ccccc2)c1	4	0	10	9.4*	6
Cc1nc2c3ccccc3nc(NNC(=O)CCC(=O)NC3CCCC3)n2n1	5	50*	9	0	-3
O=c1/c(=C\c2ccc(F)cc2)sc2n1CCCN=2	-4	-2	4	9.3*	-4
C=CCOC(=O)C1=C(C)Nc2[nH]c(=O)[nH]c(=O)c2C1c1ccccc1 (stereo not given)	10	19	25	8	67*
O=C1c2ccccc2C(=O)N1c1ccc(S(=O)(=O)N2CCN(c3ccccc3)CC2)cc1	0	-21	5	9.4*	-1
O=C(Nc1nc(-c2cccs2)cs1)c1cccc(S(=O)(=O)N2CCCCC2)c1	15	-9	12	6	-6
NC(=O)N\N=C/C=C/C=C/c1ccc(F)cc1	-7	9	2	-1	2
CC(=O)N(CCS(=O)(=O)c1ccc(Cl)cc1)Cc1cccs1	-6	3	6	-1	-5
Cn1c(=O)c2c(nc(N3CCN(c4ccccc4)CC3)n2CCCc2ccccc2)n(C)c1=O	35	-6	-6	-1	-12
C/C(CCN1CCCCc2nc(C)c(C)cc21)=N\O[C@H](C)c1cn([C@H](CO)Cc2ccccc2)nn1	-5	-14	9	-3	-1
COc1ccc(-c2ccc(C#N)c(SCC(=O)NCCc3ccccc3)n2)cc1OC	56*	-18	-43	0	-17
SMILES	Thrombin inh	hK5 inh	FXIIa inh	Wee1 stabilizer	FXIa inh 1536
Cn1c(CN2CCOCC2)nc2cc(NC(=O)COc3ccccc3)ccc21	1	2	6	-1	-2
O=C(O)COn1c(-c2ccccc2)nc2ccc([N+](=O)[O-])cc21	-4	-16	6	11*	-2
COCCSc1nnc(NC(=O)c2ccc3c(c2)OCO3)s1	-10	-4	3	-3	-7
COC(=O)c1cc(N2C(=O)C3C(C2=O)C2(C)C=CC3(C)O2)ccc1Cl (stereo not given)	104*	44*	6	-3	5
Cc1ccc(-c2nn(-c3ccccc3)cc2/C=N/NS(=O)(=O)c2ccccc2)cc1	2	-12	45*	0	26
COc1ccccc1/C=C/C(=O)OCc1nc2ccccc2c(=O)[nH]1	-8	-2	6	-3	-3
Cc1cccc(Cc2cnc(N3C(=N)SC(C)C3=O)s2)c1 (stereo not given)	3	-14	13	9.6*	-5
O=C(CCn1cccc(C(F)(F)F)c1=O)Nc1cccc(C(F)(F)F)c1	-4	2	1	-2	-4
CC(=O)c1cccc2c(O)c(C3=Nc4ccccc4C3=O)[nH]c12	3	-6	11	1	2
O=C1/C(=C/c2ccccn2)SC(=S)N1Cc1ccccc1	-1	-5	5	11*	0
CC(C)c1ccc(N(CC(=O)N/N=C/c2ccc(OC3CSC3)cc2)S(=O)(=O)c2ccccc2)cc1	59*	22	-4	4	-11
O=C(CC1C(=O)NCCN1Cc1c(F)cccc1Cl)NCCc1ccccn1 (stereo not given)	-12	-2	5	9.5*	-3
O=C(COC(=O)/C=C/c1ccc(Cl)cc1Cl)NCc1ccco1	-6	-7	4	9.7*	-4
CCC(=O)N1c2ccccc2NC2=C(C(=O)CC(C)(C)C2)C1c1cccnc1 (stereo not given)	4	-8	7	-1	-4
CCOc1ccc(-c2nc(CN3CCCCC3CCn3cccn3)c(C)o2)cc1 (stereo not given)	-6	-2	2	0	-5
CC1CCN(C(=O)c2cc(N3C(=O)C4C5CCC(C5)C4C3=O)ccc2Cl)CC1 (stereo not given)	-10	-6	3	-3	-3
Cn1c(N/N=C/c2cccs2)cc(=O)n(C)c1=O	65*	-10	-4	0	0
CCOC(=O)n1c(=O)n(Cc2c(Cl)cccc2Cl)c2ccccc21	6	42*	14	0	2
O=c1[nH]c(N/N=C/c2ccccc2)nc2ccccc12	4	6	13	10*	3
C=CCc1c(C)nc(SCC(=C)C)[nH]c1=O	2	0	5	4	0
O=C(Nc1ncc(Cc2ccccc2)s1)c1cccs1	0	-15	42*	9.0*	34
Cc1cccc(NC(=O)c2ccc(COc3cccc4ccccc34)o2)n1	-7	-4	-1	3	2
Cc1onc(-c2ccccc2)c1C(=O)N(Cc1ccco1)Cc1cccs1	14	31	21	1	40*
Cn1c(SCC(=O)N2CCCC2)nnc1-c1cnccn1	-8	3	10	-5	0
O=[N+]([O-])c1cccc(-c2noc(-c3ccco3)n2)c1	1	-4	7	8.9*	3
SMILES	Thrombin inh	hK5 inh	FXIIa inh	Wee1 stabilizer	FXIa inh 1536
O=C(Nc1cccc(C(F)(F)F)c1)N1CCN(C(=O)Nc2cccc(C(F)(F)F)c2)CC1	21	55*	27	-1	15
Cc1ccc(NC(=O)CSc2nnc(-c3ccc(S(=O)(=O)N4CCOCC4)cc3)n2C)cc1	-8	2	-6	1	-5
COc1ccc(O)c(/C=N/NC(=O)c2cc(=O)[nH]c3ccccc23)c1	20	14	66*	1	37
CCCn1c(=O)[nH]c(=O)c2c1nc(-c1ccc(OC)c(Br)c1)n2CCOC	-8	6	8	-2	-1
COc1ccccc1-c1nnc(NC(=O)C(C)SC2=NCCS2)s1 (stereo not given)	15	53*	6	-3	4
Cc1ccc(/C(C#N)=C\c2ccc(N3CCOCC3)o2)cc1	3	-9	31	0	19
C=CCN1C=CC(=CC=C(C#N)C#N)C=C1	-2	4	13	9	4
CCCCCN1CC(O)=C(c2nc3ccccc3[nH]2)C1=N	-9	-12	10	10*	-5

Screening data deposited in PubChem BioAssay by several laboratories.
